Paper PMC3220786 (ACS Chemical Biology, 2011)

How the values were obtained:
[1] = system: Murine pro-B cell line Ba/F3; experiment: Cytotoxicity, Ba/F3 cells; assay type: cell-based; conditions: read-out: mammalian cell line CC50; Ba/F3; CellTiter Glo reagent
[2] = system: P. falciparum 3D7 strain; experiment: SYBR Green parasite proliferation assay, 3D7; assay type: cell-based, Plasmodium falciparum; conditions: CC50 Ba/F3 / IC50 P. falciparum 3D7
[3] = Cytotoxicity, Ba/F3 cells; assay type: cell-based, murine; conditions: mouse, Ba/F3 cells
[4] = system: P. falciparum ScDHOD-D10attB; experiment: SYBR Green proliferation assay, transgenic ScDHOD-D10attB line; assay type: cell-based, Plasmodium falciparum; conditions: for IC50: Plasmodium falciparum, read-out: IC50 values, ScDHOD-D10attB; for shift in IC50, ScDHOD-D10attB vs parental line: transgenic parasites expressing yeast dihydroorotate dehydrogenase
How it was run: (§1)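 Blood-stage P. falciparum D10attB parental line and ScDHOD-D10attB transgenic line (single integrated copy of yeast DHOD gene) were tested in the SYBR Green proliferation assay. IC50 values are means ± SD of three independent experiments, each in duplicate. The shift compares the transgenic IC50 with the parental IC50.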

[5] = system: P. yoelii (17XNL strain) sporozoites; experiment: Prophylaxis activity test in sporozoite-infected mice; assay type: in vivo, ICR female mouse; conditions: single oral dose (decoquinate 50 mg kg-1, atovaquone 2.5 mg kg-1)
How it was run: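 ICR female mice (7 weeks, 26–36 g) received 50,000 P. yoelii 17XNL sporozoites via the tail vein. Immediately afterwards they were given a single oral gavage dose of test compound at 50 mg kg–1 in corn oil (5 mice). Parasitemia was checked daily by Giemsa-stained tail-snip blood microscopy. Prepatent period = first day parasitemia was seen. Mice were euthanized above 20% parasitemia.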

[6] = system: P. falciparum DEC-R line; experiment: SYBR Green proliferation assay, decoquinate-resistant; assay type: cell-based, Plasmodium falciparum; conditions: loss of potency against decoquinate-resistant clone
[7] = system: P. falciparum D10attB; experiment: SYBR Green proliferation assay, parental D10attB line; assay type: cell-based; conditions: Plasmodium falciparum, read-out: IC50 values, D10attB
How it was run: as §1

[8] = system: P. yoelii sporozoites in HepG2-A16-CD81EGFP cells; assay type: cell-based, Plasmodium yoelii; conditions: Plasmodium yoelii, in Homo sapiens, read-out: IC50, liver stage
[9] = system: P. falciparum ATQ-R lines (cytochrome b mutants); experiment: SYBR Green proliferation assay, atovaquone-resistant; assay type: cell-based, Plasmodium falciparum
[10] = target: T1, P. yoelii cytochrome c reductase (Plasmodium yoelii, UniProt Q7PDA7); experiment: Ubiquinol-cytochrome c oxidoreductase; assay type: biochemical
T1 sequence (Q7PDA7 1-376): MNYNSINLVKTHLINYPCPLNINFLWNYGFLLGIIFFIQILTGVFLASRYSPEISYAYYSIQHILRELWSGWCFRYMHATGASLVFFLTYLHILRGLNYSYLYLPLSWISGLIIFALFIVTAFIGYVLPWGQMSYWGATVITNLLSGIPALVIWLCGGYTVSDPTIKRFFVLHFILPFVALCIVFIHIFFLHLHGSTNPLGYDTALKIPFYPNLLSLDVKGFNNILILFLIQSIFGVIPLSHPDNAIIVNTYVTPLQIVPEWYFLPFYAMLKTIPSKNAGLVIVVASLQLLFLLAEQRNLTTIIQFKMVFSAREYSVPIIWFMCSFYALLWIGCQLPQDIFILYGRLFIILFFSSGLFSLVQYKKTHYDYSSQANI
T1 sequence (V7P9V8 31-357 partner): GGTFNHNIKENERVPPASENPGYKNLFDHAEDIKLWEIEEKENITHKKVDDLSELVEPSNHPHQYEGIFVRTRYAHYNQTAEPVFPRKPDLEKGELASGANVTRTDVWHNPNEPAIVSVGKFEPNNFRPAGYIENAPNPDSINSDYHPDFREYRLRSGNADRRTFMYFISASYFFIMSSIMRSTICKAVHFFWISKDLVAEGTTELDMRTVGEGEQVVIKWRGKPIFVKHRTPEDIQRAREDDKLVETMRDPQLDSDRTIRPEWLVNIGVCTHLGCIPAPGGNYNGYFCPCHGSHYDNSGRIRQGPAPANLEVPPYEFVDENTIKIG
T1 sequence (Q7RJI2 1-394 partner): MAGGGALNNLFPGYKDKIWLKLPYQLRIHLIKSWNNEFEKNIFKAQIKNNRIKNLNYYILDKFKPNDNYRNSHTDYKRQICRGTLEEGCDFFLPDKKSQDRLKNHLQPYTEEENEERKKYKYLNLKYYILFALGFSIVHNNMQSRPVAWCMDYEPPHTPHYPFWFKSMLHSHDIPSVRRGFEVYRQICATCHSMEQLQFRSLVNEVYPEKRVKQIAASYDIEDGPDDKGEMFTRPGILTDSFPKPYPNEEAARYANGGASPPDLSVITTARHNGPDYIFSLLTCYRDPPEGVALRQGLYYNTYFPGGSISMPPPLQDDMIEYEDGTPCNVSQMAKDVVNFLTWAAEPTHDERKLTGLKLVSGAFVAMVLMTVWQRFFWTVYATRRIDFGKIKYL

Compound | CC50 [1] | therapeutic index CC50/IC50 [2] | CC50 at 3 days [3] | also measured
Cl.Cl.O=C(Nc1ccc(C2=NCCCN2)cc1)c1ccc(C(=O)Nc2ccc(C3=NCCCN3)cc2)cc1 [NSC 57153] | 550 nM | 1.1 |  | 
CCCOC(=O)C[N+](C)(C)CCOCCCCCCCCCCOCC[N+](C)(C)CC(=O)OCCC [Prodeconium] | > 6250 nM | >156 |  | 
COc1ccc(C[C@H](N)C(=O)N[C@H]2[C@@H](O)[C@H](n3cnc4c(N(C)C)ncnc43)O[C@@H]2CO)cc1 [Puromycin] |  | >14.2 | > 1250 nM | 
CO\C=C(C(=O)OC)/C(C)=C\C=C\c1ccc(Cl)c(OC)c1 [Strobilurin B] | 3100 nM | 13.5 |  | 
CCCCCCCCNC(C)C(O)c1ccc(SC(C)C)cc1 (stereo not shown) [Suloctidil] |  | 0.6 | 970 nM | 
N=C(N)NCCCCCCCCCCNC(=N)N [Synthalin] |  | >200 | > 5400 nM | 
CCN(CC)CCOc1ccc2c(c1)C(=O)c1cc(OCCN(CC)CC)ccc1-2 [Tilorone] |  | >12.5 | > 12500 nM | 
CC(C)[C@@H]1NC(=O)[C@H](C)OC(=O)[C@@H](C(C)C)NC(=O)[C@@H](C(C)C)OC(=O)[C@H](C(C)C)NC(=O)[C@H](C)OC(=O)[C@@H](C(C)C)NC(=O)[C@@H](C(C)C)OC(=O)[C@H](C(C)C)NC(=O)[C@H](C)OC(=O)[C@@H](C(C)C)NC(=O)[C@@H](C(C)C)OC1=O [Valinomycin] |  | 12.8 | 91 nM | 
CC1=C[C@H]2O[C@@H]3C[C@H]4OC(=O)/C=C\C=C\C(=O)OCC/C(C)=C/C(=O)OC[C@@]2(CC1)[C@]4(C)[C@]31CO1 [Verrucarin J] |  | 12.1 |  | 
O=C1C(O)=C([C@H]2CC[C@H](c3ccc(Cl)cc3)CC2)C(=O)c2ccccc21 [atovaquone] |  |  |  | IC50 [4]: > 1000 nM; shift in IC50, ScDHOD-D10attB vs parental line [4]: > 1900 fold; protection / survival of mice [5]: completely protected; fold change in IC50, DEC-R clone vs parental 3D7 [6]: 4 fold; IC50 [7]: 0.512 ± 0.164 nM; IC50 [8]: 1.7 nM; loss of potency, F267V mutant ([9]; ATQ-R line vs parental 3D7): 20 fold; loss of potency, residue 144 mutant ([9]; ATQ-R line vs parental 3D7): ~200 fold; loss of potency, triple mutant (M133I/V140T/L181V) ([9]; ATQ-R line vs parental 3D7): 2000 fold; loss of potency, residue 133 mutants (M133I, M133V) ([9]; ATQ-R lines vs parental 3D7): ~16 fold; IC50 [10]: 7.6 nM
OC(c1cc(C(F)(F)F)nc2c(C(F)(F)F)cccc12)C1CCCCN1 (stereo not shown) [mefloquine] |  |  |  | IC50 [4]: 4.02 ± 1.4 nM; shift in IC50, ScDHOD-D10attB vs parental line [4]: slight increase in mefloquine sensitivity; IC50 [7]: 7.88 ± 1.64 nM; shift of IC50 across ATQ-R lines (control compounds) ([9]; ATQ-R lines vs parental 3D7): 2 fold
Muconomycin B | 30 nM | 12.5 |  | 
